Source: ChEMBL document CHEMBL5247578, “Effective synthesis of benzimidazoles-imidazo[1,2-a]pyrazine conjugates: A comparative study of mono-and bis-benzimidazoles for antitumor activity” (Eur J Med Chem, 2019)

Experiments:
[1] = n-Octanol/phosphate buffer partition coefficient, logP of the compound at pH 7.4 incubated for 85 mins by shake-flask method; type: physicochemical
Method in brief: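 Octanol–water partition by shake-flask: n-octanol with 0.15 M phosphate buffer pH 7.4 at 10:1 volumes. Buffer-phase absorbance read before mixing, then shaken 50 min and centrifuged at 2500 rpm for 35 min. Buffer absorbance read again; P = (Ai−Af)/Af × Vw/Vo.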

[2] = tested on: MDA-MB-468; test: Antiproliferative activity against human MDA-MB-468 cells assessed as cell growth inhibition at 10 uM incubated for 48 hrs by sulforhodamine B assay relative to control; type: functional
Method in brief: (§1)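 NCI-60 single-dose screen at 10^-5 M. Cells grown in RPMI 1640 with 5% FBS and 2 mM L-glutamine, plated at 5,000–40,000 cells/well, and preincubated 24 h. Drug (DMSO stock) added and incubated 48 h at 37 °C, 5% CO2. Adherent cells fixed with cold TCA, stained with 0.4% SRB in 1% acetic acid, dye solubilized in 10 mM trizma base, A515 read. Percent growth taken against time-zero and untreated control.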

[3] = tested on: T47D; test: Antiproliferative activity against human T47D cells assessed as cell growth inhibition at 10 uM incubated for 48 hrs by sulforhodamine B assay relative to control; type: functional; method in brief: as §1
[4] = tested on: Hs-578T; test: Antiproliferative activity against human Hs-578T cells assessed as cell growth inhibition at 10 uM incubated for 48 hrs by sulforhodamine B assay relative to control; type: functional; method in brief: as §1
[5] = tested on: MDA-MB-231; test: Antiproliferative activity against human MDA-MB-231 cells assessed as cell growth inhibition at 10 uM incubated for 48 hrs by sulforhodamine B assay relative to control; type: functional; method in brief: as §1
[6] = tested on: DU-145; test: Antiproliferative activity against human DU-145 cells assessed as cell growth inhibition at 10 uM incubated for 48 hrs by sulforhodamine B assay relative to control; type: functional
Method in brief: (§2)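 NCI-60 one-dose prescreen at 10^-5 M. Cells grown in RPMI 1640 with 5% FBS and 2 mM glutamine, preincubated 24 h, then exposed 48 h at 37 °C. Adherent lines TCA-fixed, SRB-stained, A515 read. Growth percent relative to time-zero and control; negative values mean cell kill.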

[7] = tested on: PC-3; test: Antiproliferative activity against human PC-3 cells assessed as cell growth inhibition at 10 uM incubated for 48 hrs by sulforhodamine B assay relative to control; type: functional; method in brief: as §1
[8] = tested on: UO-31; test: Antiproliferative activity against human UO-31 cells assessed as cell growth inhibition at 10 uM incubated for 48 hrs by sulforhodamine B assay relative to control; type: functional; method in brief: as §1
[9] = tested on: TK-10; test: Antiproliferative activity against human TK-10 cells assessed as cell growth inhibition at 10 uM incubated for 48 hrs by sulforhodamine B assay relative to control; type: functional; method in brief: as §1
[10] = tested on: RXF 393; test: Antiproliferative activity against human RXF 393 cells assessed as cell growth inhibition at 10 uM incubated for 48 hrs by sulforhodamine B assay relative to control; type: functional; method in brief: as §1
[11] = tested on: ACHN; test: Antiproliferative activity against human ACHN cells assessed as cell growth inhibition at 10 uM incubated for 48 hrs by sulforhodamine B assay relative to control; type: functional
Method in brief: (§3)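 Single-dose NCI-60 prescreen at 10^-5 M. Cells in RPMI 1640 with 5% FBS and 2 mM L-glutamine, seeded 5,000–40,000 cells/well with 24 h preincubation, then drug exposure for 48 h at 37 °C under 5% CO2. Growth read by SRB staining of TCA-fixed cells at 515 nm against time-zero and untreated controls. Negative growth values denote cell kill.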

[12] = tested on: A498; test: Antiproliferative activity against human A498 cells assessed as cell growth inhibition at 10 uM incubated for 48 hrs by sulforhodamine B assay relative to control; type: functional; method in brief: as §3
[13] = tested on: 786-0; test: Antiproliferative activity against human 786-0 cells assessed as cell growth inhibition at 10 uM incubated for 48 hrs by sulforhodamine B assay relative to control; type: functional; method in brief: as §3
[14] = tested on: OVCAR-8; test: Antiproliferative activity against human OVCAR-8 cells assessed as cell growth inhibition at 10 uM incubated for 48 hrs by sulforhodamine B assay relative to control; type: functional; method in brief: as §1
[15] = tested on: IGROV-1; test: Antiproliferative activity against human IGROV-1 cells assessed as cell growth inhibition at 10 uM incubated for 48 hrs by sulforhodamine B assay relative to control; type: functional; method in brief: as §1
[16] = tested on: UACC-62; test: Antiproliferative activity against human UACC-62 cells assessed as cell growth inhibition at 10 uM incubated for 48 hrs by sulforhodamine B assay relative to control; type: functional; method in brief: as §1
[17] = tested on: SK-MEL-5; test: Antiproliferative activity against human SK-MEL-5 cells assessed as cell growth inhibition at 10 uM incubated for 48 hrs by sulforhodamine B assay relative to control; type: functional; method in brief: as §1
[18] = tested on: SK-MEL-2; test: Antiproliferative activity against human SK-MEL-2 cells assessed as cell growth inhibition at 10 uM incubated for 48 hrs by sulforhodamine B assay relative to control; type: functional; method in brief: as §1
[19] = tested on: LOX IMVI; test: Antiproliferative activity against human LOX IMVI cells assessed as cell growth inhibition at 10 uM incubated for 48 hrs by sulforhodamine B assay relative to control; type: functional; method in brief: as §1
[20] = tested on: U-251; test: Antiproliferative activity against human U-251 cells assessed as cell growth inhibition at 10 uM incubated for 48 hrs by sulforhodamine B assay relative to control; type: functional; method in brief: as §1
[21] = tested on: SNB-19; test: Antiproliferative activity against human SNB-19 cells assessed as cell growth inhibition at 10 uM incubated for 48 hrs by sulforhodamine B assay relative to control; type: functional; method in brief: as §1
[22] = tested on: SF-539; test: Antiproliferative activity against human SF-539 cells assessed as cell growth inhibition at 10 uM incubated for 48 hrs by sulforhodamine B assay relative to control; type: functional; method in brief: as §1
[23] = tested on: KM12; test: Antiproliferative activity against human KM12 cells assessed as cell growth inhibition at 10 uM incubated for 48 hrs by sulforhodamine B assay relative to control; type: functional; method in brief: as §1
[24] = tested on: HT-29; test: Antiproliferative activity against human HT-29 cells assessed as cell growth inhibition at 10 uM incubated for 48 hrs by sulforhodamine B assay relative to control; type: functional; method in brief: as §1
[25] = tested on: HCT-15; test: Antiproliferative activity against human HCT-15 cells assessed as cell growth inhibition at 10 uM incubated for 48 hrs by sulforhodamine B assay relative to control; type: functional; method in brief: as §2
[26] = tested on: HCT-116; test: Antiproliferative activity against human HCT-116 cells assessed as cell growth inhibition at 10 uM incubated for 48 hrs by sulforhodamine B assay relative to control; type: functional; method in brief: as §2
[27] = tested on: HCC 2998; test: Antiproliferative activity against human HCC 2998 cells assessed as cell growth inhibition at 10 uM incubated for 48 hrs by sulforhodamine B assay relative to control; type: functional; method in brief: as §2
[28] = tested on: NCI-H522; test: Antiproliferative activity against human NCI-H522 cells assessed as cell growth inhibition at 10 uM incubated for 48 hrs by sulforhodamine B assay relative to control; type: functional; method in brief: as §1
[29] = tested on: NCI-H23; test: Antiproliferative activity against human NCI-H23 cells assessed as cell growth inhibition at 10 uM incubated for 48 hrs by sulforhodamine B assay relative to control; type: functional; method in brief: as §1
[30] = tested on: NCI-H226; test: Antiproliferative activity against human NCI-H226 cells assessed as cell growth inhibition at 10 uM incubated for 48 hrs by sulforhodamine B assay relative to control; type: functional; method in brief: as §1
[31] = tested on: HOP-92; test: Antiproliferative activity against human HOP-92 cells assessed as cell growth inhibition at 10 uM incubated for 48 hrs by sulforhodamine B assay relative to control; type: functional; method in brief: as §2
[32] = tested on: A549; test: Antiproliferative activity against human A549 cells assessed as cell growth inhibition at 10 uM incubated for 48 hrs by sulforhodamine B assay relative to control; type: functional; method in brief: as §3
[33] = tested on: SR; test: Antiproliferative activity against human SR cells assessed as cell growth inhibition at 10 uM incubated for 48 hrs by sulforhodamine B assay relative to control; type: functional; method in brief: as §1
[34] = tested on: RPMI-8226; test: Antiproliferative activity against human RPMI-8226 cells assessed as cell growth inhibition at 10 uM incubated for 48 hrs by sulforhodamine B assay relative to control; type: functional; method in brief: as §1
[35] = tested on: MOLT-4; test: Antiproliferative activity against human MOLT-4 cells assessed as cell growth inhibition at 10 uM incubated for 48 hrs by sulforhodamine B assay relative to control; type: functional; method in brief: as §1
[36] = tested on: K562; test: Antiproliferative activity against human K562 cells assessed as cell growth inhibition at 10 uM incubated for 48 hrs by sulforhodamine B assay relative to control; type: functional; method in brief: as §1
[37] = tested on: HL-60; test: Antiproliferative activity against human HL-60 cells assessed as cell growth inhibition at 10 uM incubated for 48 hrs by sulforhodamine B assay relative to control; type: functional; method in brief: as §2
[38] = tested on: CCRF-CEM; test: Antiproliferative activity against human CCRF-CEM cells assessed as cell growth inhibition at 10 uM incubated for 48 hrs by sulforhodamine B assay relative to control; type: functional; method in brief: as §3

## CCc1ccc(-c2cn3ccnc3c(-c3ccc4ncn(C5CCCCC5)c4c3)n2)cc1
[1]
  logD at 1.417 h: 1.66

## c1cn2cc(-c3ccsc3)nc(-c3ccc4ncn(C5CCCCC5)c4c3)c2n1
[1]
  logD at 1.417 h: 1.81
[2]
  inhibition at 10 µM: 21.8%
[3]
  inhibition at 10 µM: 63.7%
[4]
  inhibition at 10 µM: 5.56%
[5]
  inhibition at 10 µM: 1.35%
[6]
  inhibition at 10 µM: 1.36%
[7]
  inhibition at 10 µM: 19.9%
[8]
  inhibition at 10 µM: 23.1%
[9]
  inhibition at 10 µM: 3.37%
[10]
  inhibition at 10 µM: 8.63%
[11]
  inhibition at 10 µM: 5.76%
[12]
  inhibition at 10 µM: 20.1%
[13]
  inhibition at 10 µM: 6.35%
[14]
  inhibition at 10 µM: 12.1%
[15]
  inhibition at 10 µM: 1.51%
[16]
  inhibition at 10 µM: 18.4%
[17]
  inhibition at 10 µM: 25%
[18]
  inhibition at 10 µM: 3.68%
[19]
  inhibition at 10 µM: 4.9%
[20]
  inhibition at 10 µM: 6.09%
[21]
  inhibition at 10 µM: 0.39%
[22]
  inhibition at 10 µM: 6.29%
[23]
  inhibition at 10 µM: 15.4%
[24]
  inhibition at 10 µM: 5.68%
[25]
  inhibition at 10 µM: 1.37%
[26]
  inhibition at 10 µM: 13.3%
[27]
  inhibition at 10 µM: 2.18%
[28]
  inhibition at 10 µM: 10.2%
[29]
  inhibition at 10 µM: 10%
[30]
  inhibition at 10 µM: 6.34%
[31]
  inhibition at 10 µM: 27.8%
[32]
  inhibition at 10 µM: 3.97%
[33]
  inhibition at 10 µM: 14.3%
[34]
  inhibition at 10 µM: 37.9%
[35]
  inhibition at 10 µM: 30%
[36]
  inhibition at 10 µM: 22%
[37]
  inhibition at 10 µM: 18.4%
[38]
  inhibition at 10 µM: 29.2%

## Cc1cccc(-c2cn3ccnc3c(-c3ccc4ncn(C5CCCCC5)c4c3)n2)c1
[1]
  logD at 1.417 h: 1.87
